Assay results as given in ChEMBL document CHEMBL4251655 (Eur J Med Chem, 2018).
≈ marks a conversion by molar mass, not a printed value.

Legend:
[1] = biological target: cAMP-dependent protein kinase catalytic subunit alpha (Homo sapiens) (UniProt P17612); experiment: Inhibition of recombinant human His-tagged PRKACA expressed in Escherichia coli at 1 uM relative to control
Method in brief: (§1)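 Forty-kinase selectivity panel; each compound tested at a single 1 µM concentration in the presence of 1 mM ATP; result given as percent inhibition.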

[2] = biological target: Serine/threonine-protein kinase pim-2 (Homo sapiens) (UniProt Q9P1W9); experiment: Inhibition of recombinant human full length GST-tagged PIM2 expressed in baculovirus expression system at 1 uM relative to control; method in brief: as §1
[3] = biological target: Fibroblast growth factor receptor 1 (Homo sapiens) (UniProt P11362); experiment: Inhibition of recombinant human His-tagged FGFR1 cytoplasmic domain expressed in baculovirus expression system at 1 uM relative to control; method in brief: as §1
[4] = biological target: Mitogen-activated protein kinase kinase kinase kinase 4 (Homo sapiens) (UniProt O95819); experiment: Inhibition of recombinant human GST-tagged MAP4K4 (1 to 328 residues) expressed in baculovirus expression system at 1 uM relative to control; method in brief: as §1
[5] = biological target: T1, Tyrosine-protein kinase JAK3 (Homo sapiens) (UniProt P52333); experiment: Inhibition of recombinant human GST-tagged JAK3 expressed in baculovirus expression system at 1 uM relative to control; method in brief: as §1
T1 sequence (whole entry): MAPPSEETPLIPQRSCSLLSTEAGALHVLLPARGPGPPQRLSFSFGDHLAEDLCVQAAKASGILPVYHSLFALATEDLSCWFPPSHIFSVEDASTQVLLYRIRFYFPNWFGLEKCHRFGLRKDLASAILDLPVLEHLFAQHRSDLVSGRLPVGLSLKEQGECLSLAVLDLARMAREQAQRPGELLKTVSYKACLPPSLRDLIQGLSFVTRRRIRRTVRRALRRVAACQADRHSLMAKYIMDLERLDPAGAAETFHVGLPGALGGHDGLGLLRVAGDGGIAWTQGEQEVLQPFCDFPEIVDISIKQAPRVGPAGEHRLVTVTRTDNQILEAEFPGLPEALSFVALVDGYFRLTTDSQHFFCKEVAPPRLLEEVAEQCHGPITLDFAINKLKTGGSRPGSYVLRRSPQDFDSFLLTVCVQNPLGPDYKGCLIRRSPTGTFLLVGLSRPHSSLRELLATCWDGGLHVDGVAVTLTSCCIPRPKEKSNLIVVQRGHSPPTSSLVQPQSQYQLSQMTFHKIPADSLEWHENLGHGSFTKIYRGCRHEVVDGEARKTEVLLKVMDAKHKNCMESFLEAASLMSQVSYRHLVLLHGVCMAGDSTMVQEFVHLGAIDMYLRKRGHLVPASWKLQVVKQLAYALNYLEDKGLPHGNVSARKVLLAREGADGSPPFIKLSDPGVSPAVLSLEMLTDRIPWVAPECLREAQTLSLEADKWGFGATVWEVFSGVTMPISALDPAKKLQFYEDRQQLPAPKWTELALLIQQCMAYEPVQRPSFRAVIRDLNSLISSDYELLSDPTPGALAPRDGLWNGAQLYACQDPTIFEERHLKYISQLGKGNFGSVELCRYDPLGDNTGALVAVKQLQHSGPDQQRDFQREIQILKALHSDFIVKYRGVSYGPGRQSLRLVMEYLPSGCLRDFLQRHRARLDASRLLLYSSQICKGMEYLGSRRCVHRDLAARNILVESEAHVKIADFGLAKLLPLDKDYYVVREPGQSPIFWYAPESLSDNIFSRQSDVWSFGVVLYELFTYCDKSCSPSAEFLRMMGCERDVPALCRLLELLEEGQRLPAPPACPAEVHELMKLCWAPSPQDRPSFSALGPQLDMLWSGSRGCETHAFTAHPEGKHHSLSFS

[6] = biological target: T2, Serine/threonine-protein kinase Sgk1 (Homo sapiens) (UniProt O00141); experiment: Inhibition of recombinant human GST-tagged SGK1 expressed in baculovirus expression system at 1 uM relative to control; method in brief: as §1
T2 sequence (whole entry): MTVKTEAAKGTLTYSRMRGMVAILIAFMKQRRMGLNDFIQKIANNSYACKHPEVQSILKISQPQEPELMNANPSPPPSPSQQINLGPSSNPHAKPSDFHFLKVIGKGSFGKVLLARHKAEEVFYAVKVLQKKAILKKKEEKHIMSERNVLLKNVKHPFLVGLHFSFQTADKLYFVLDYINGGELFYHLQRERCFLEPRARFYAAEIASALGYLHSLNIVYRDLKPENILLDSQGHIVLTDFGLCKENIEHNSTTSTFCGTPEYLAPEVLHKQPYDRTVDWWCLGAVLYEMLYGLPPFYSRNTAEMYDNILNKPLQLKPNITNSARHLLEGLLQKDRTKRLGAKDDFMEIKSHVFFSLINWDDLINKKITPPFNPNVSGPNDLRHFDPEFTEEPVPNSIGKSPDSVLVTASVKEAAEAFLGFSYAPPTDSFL

[7] = biological target: T3, Serine/threonine-protein kinase Nek2 (Homo sapiens) (UniProt P51955); experiment: Inhibition of recombinant human full length His-tagged NEK2 expressed in baculovirus expression system at 1 uM relative to control; method in brief: as §1
T3 sequence (whole entry): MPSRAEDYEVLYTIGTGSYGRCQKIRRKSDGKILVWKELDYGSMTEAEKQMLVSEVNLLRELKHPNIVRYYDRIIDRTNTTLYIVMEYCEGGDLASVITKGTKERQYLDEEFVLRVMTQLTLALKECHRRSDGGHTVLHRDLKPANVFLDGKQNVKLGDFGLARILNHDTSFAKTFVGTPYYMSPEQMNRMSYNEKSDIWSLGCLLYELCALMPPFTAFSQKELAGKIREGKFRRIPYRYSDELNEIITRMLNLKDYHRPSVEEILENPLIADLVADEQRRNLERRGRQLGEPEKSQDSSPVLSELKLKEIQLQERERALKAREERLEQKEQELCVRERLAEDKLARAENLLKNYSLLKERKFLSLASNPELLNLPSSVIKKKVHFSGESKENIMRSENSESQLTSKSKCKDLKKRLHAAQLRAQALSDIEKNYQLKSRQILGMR

[8] = Oral bioavailability in rat at 5 mg/kg administered via gavage; format: ADME, organism-based; conditions: in vivo
Method in brief: (§2)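 Rat, oral dosing as a solution.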

[9] = Clearance in rat hepatocytes assessed per million cells; format: ADME, cell-based, Hepatocyte
[10] = Thermodynamic solubility of the compound at pH 7.4; format: physicochemical; conditions: buffer, read-out: Therm_solubility
[11] = Clearance in rat at 1 mg/kg, iv by LC-MS/MS analysis; format: ADME, organism-based; conditions: in vivo
Method in brief: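 Rat, single 1 mg/kg intravenous dose.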

[12] = Oral bioavailability in rat at 1 mg/kg administered via gavage; format: ADME, organism-based; conditions: in vivo; method in brief: as §2

Sequence of Serine/threonine-protein kinase pim-2 (Homo sapiens) (Q9P1W9 whole entry, looked up, the tested form may be a part): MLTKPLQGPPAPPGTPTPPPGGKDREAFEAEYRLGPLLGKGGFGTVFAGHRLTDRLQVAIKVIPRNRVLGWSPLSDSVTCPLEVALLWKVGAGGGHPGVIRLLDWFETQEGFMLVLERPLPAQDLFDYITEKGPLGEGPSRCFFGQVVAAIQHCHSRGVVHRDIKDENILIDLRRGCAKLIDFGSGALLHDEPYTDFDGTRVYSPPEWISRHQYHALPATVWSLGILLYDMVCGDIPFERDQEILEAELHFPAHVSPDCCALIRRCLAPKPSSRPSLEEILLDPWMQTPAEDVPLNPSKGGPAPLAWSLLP
Sequence of Mitogen-activated protein kinase kinase kinase kinase 4 (Homo sapiens) (O95819 2-1239 limits assumed): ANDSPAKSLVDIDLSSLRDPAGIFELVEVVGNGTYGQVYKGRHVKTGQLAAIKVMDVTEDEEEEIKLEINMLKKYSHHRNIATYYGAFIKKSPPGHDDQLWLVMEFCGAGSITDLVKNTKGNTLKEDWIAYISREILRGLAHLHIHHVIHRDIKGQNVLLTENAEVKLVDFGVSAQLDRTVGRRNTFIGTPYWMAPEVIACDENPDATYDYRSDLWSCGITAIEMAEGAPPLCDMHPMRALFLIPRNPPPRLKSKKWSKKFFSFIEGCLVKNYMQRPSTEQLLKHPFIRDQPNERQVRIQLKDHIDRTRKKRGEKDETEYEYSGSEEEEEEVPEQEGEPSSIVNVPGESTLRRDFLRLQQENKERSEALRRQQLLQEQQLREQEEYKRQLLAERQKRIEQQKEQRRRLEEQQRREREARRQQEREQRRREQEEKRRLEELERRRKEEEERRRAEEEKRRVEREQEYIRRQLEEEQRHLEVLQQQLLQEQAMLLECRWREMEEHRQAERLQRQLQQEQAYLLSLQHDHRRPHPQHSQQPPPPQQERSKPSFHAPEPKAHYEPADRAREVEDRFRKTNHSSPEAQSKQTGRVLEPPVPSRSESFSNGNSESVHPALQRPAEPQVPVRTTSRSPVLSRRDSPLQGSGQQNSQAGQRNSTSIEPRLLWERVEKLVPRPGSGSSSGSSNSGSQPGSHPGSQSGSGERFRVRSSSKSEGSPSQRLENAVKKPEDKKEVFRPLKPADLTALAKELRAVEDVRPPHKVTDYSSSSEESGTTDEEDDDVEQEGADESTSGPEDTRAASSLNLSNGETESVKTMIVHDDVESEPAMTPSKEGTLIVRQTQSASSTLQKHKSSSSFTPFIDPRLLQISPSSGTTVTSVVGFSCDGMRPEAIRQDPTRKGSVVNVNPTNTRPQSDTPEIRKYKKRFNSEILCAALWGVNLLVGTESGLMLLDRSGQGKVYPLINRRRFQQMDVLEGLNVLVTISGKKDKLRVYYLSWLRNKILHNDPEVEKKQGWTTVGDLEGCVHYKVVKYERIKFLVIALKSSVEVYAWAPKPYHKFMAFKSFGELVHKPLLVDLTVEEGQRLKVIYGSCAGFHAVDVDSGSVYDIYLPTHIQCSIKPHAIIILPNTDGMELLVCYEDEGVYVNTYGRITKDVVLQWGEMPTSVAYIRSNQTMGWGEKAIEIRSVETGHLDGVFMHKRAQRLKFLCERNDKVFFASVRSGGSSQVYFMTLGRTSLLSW
Sequence of Fibroblast growth factor receptor 1 (Homo sapiens) (P11362 22-822 limits assumed): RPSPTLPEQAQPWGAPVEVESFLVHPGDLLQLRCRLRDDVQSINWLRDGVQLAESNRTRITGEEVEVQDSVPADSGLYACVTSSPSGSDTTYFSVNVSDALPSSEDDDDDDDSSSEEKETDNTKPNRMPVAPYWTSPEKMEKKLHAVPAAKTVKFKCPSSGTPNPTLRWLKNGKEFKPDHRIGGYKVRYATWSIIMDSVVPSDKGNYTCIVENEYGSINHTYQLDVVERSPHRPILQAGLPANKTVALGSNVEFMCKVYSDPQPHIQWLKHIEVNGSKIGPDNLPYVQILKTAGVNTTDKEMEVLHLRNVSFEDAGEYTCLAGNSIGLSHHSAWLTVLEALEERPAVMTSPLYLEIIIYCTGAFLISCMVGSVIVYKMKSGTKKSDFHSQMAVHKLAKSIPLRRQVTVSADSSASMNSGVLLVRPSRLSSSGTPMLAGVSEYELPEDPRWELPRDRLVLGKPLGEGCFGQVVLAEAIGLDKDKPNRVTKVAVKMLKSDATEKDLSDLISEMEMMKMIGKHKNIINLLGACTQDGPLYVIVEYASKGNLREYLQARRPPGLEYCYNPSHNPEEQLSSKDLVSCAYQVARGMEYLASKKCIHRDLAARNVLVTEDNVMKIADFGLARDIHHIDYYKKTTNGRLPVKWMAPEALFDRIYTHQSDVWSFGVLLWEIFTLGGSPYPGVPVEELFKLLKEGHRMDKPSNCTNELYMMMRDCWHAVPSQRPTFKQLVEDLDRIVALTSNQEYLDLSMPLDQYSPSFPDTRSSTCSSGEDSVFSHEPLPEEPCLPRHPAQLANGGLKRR

inhibition [1] [%] | inhibition [2] [%] | inhibition [3] [%] | inhibition [4] [%] | inhibition [5] [%] | inhibition [6] [%] | inhibition [7] [%] | bioavailability [8] [%] | CLH [9] [µL/min/1e6 cells] | solubility thermodynamic [10] [µM] | clearance [11] [mL/min/kg] | bioavailability [12] [%] | SMILES
1 | 3 | 2 | 44 | 16 | 1 | 0 | – | – | – | – | – | COc1cc(C)c(S(N)(=O)=O)cc1C(=O)Nc1cccc(-c2nncn2C(C)C)n1
– | 2 | -6 | 18 | -8 | – | -3 | < 1 | < 6 | 1.2 (≈ 0.5 µg/mL) | 35 | – | COc1ccc(S(N)(=O)=O)cc1C(=O)Nc1cccc(-c2nncn2C(C)C)n1
-1 | 0 | 2 | 85 | 3 | -2 | – | – | – | – | – | – | COc1cc(C)c(C(N)=O)cc1C(=O)Nc1cccc(-c2nncn2C(C)C)n1
-5 | 2 | – | 12 | 12 | 2 | 1 | – | < 6 | 5 (≈ 2.08 µg/mL) | 41 | 8 | COc1ccc(S(C)(=O)=O)cc1C(=O)Nc1cccc(-c2nncn2C(C)C)n1

Second part, the molecule before the results:

SMILES | inhibition [1] [%] | inhibition [2] [%] | inhibition [3] [%] | inhibition [4] [%] | inhibition [5] [%] | inhibition [6] [%] | inhibition [7] [%] | bioavailability [8] [%] | CLH [9] [µL/min/1e6 cells] | solubility thermodynamic [10] [µM] | clearance [11] [mL/min/kg] | bioavailability [12] [%]
COc1cc(C)c(S(C)(=O)=O)cc1C(=O)Nc1cccc(-c2nncn2C(C)C)n1 | 3 | 5 | 2 | 20 | 0 | 1 | – | – | – | – | – | –
COc1ccc(C(N)=O)cc1C(=O)Nc1cccc(-c2nncn2C(C)C)n1 | -1 | -1 | -2 | 18 | – | -9 | – | – | – | – | – | –
